Data published in ChEMBL document CHEMBL1147102, “rpoN gene of Pseudomonas aeruginosa alters its susceptibility to quinolones and carbapenems” (2007).
≈ marks a conversion by molar mass, not a printed value.

Key:
Format in all cases: functional
Pseudomonas aeruginosa [1] = experiment: Antimicrobial activity against Pseudomonas aeruginosa PAO1 with rpoN mutation after 24 hrs; settings: PAO1, 24 h
Summary of the method: (§1)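 Broth microdilution in LB broth, inoculum 1 × 10⁶ cells/ml. MIC read after 24 h at 37°C as the lowest concentration giving complete growth inhibition by unaided eye. For MBC, 10 μl from each well without visible growth was plated on LB agar and incubated 24 h at 37°C.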

Pseudomonas aeruginosa [2] = experiment: Antimicrobial activity against Pseudomonas aeruginosa PAO1 with pvdS mutation after 24 hrs; settings: PAO1, 24 h; summary of the method: as §1
Pseudomonas aeruginosa [3] = experiment: Antimicrobial activity against wild type Pseudomonas aeruginosa PAO1 after 24 hrs; settings: PAO1, 24 h; summary of the method: as §1
Pseudomonas aeruginosa [4] = experiment: Increase in GFP tagged vqsR protein expression in Pseudomonas aeruginosa PAO1 with rpoN mutation at 8 ug/ml by flow cytometry relative to wild type
Summary of the method: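 Strains carried a plasmid GFP reporter driven by the vqsR promoter. Cells were grown in LB broth with carbenicillin 400 μg/ml. Stationary-phase (overnight) cultures were washed, resuspended in fresh LB and given ofloxacin 8 μg/ml. Samples were taken over 0–5 h, washed and resuspended in PBS. Mean fluorescence intensity came from 20,000 events, corrected for background (PAO1 without gfp). Three experiments.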

Pseudomonas aeruginosa [5] = experiment: Increase in pvdS gene expression in Pseudomonas aeruginosa PAO1 with rpoN mutation at 8 ug/ml after 3 hrs relative to wild type
Summary of the method: (§2)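 Overnight LB cultures were washed and resuspended in fresh LB with ofloxacin 8 μg/ml. Sampling was at 0, 1, 3 and 5 h, with RNA stabilized immediately. DNase-treated total RNA (~650 ng) was reverse transcribed. qRT-PCR was quantified against external plasmid standard curves and normalized to the rpsL reference gene. Triplicate reactions.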

Pseudomonas aeruginosa [6] = experiment: Increase in vqsR gene expression in Pseudomonas aeruginosa PAO1 with rpoN mutation at 8 ug/ml relative to wild type; summary of the method: as §2

SMILES | MBC (Pseudomonas aeruginosa [1]) | MIC (Pseudomonas aeruginosa [1]) | MBC (Pseudomonas aeruginosa [2]) | MIC (Pseudomonas aeruginosa [2]) | MBC (Pseudomonas aeruginosa [3]) | MIC (Pseudomonas aeruginosa [3]) | Fold change (Pseudomonas aeruginosa [4]) | Fold change (Pseudomonas aeruginosa [5]) | Fold change (Pseudomonas aeruginosa [6])
O=C(O)c1cn(C2CC2)c2cc(N3CCNCC3)c(F)cc2c1=O [CIPROFLOXACIN] | 2 µg/mL (≈ 6.04 µM) | 0.25 µg/mL (≈ 0.754 µM) | 0.25 µg/mL (≈ 0.754 µM) | 0.125 µg/mL (≈ 0.377 µM) | 0.5 µg/mL (≈ 1.51 µM) | 0.125 µg/mL (≈ 0.377 µM) | – | – | –
CC1COc2c(N3CCN(C)CC3)c(F)cc3c(=O)c(C(=O)O)cn1c23 (configuration not stated) [OFLOXACIN] | 2 µg/mL (≈ 5.53 µM) | 1 µg/mL (≈ 2.77 µM) | 2 µg/mL (≈ 5.53 µM) | 1 µg/mL (≈ 2.77 µM) | 1 µg/mL (≈ 2.77 µM) | 1 µg/mL (≈ 2.77 µM) | 8 | 30 | 2.5
C[C@@H](O)[C@H]1C(=O)N2C(C(=O)[O-])=C(SC3Cn4cnc[n+]4C3)[C@H](C)[C@H]12 (some centres not stated) [BIAPENEM] | 16 µg/mL (≈ 45.7 µM) | 0.5 µg/mL (≈ 1.43 µM) | 1 µg/mL (≈ 2.85 µM) | 0.5 µg/mL (≈ 1.43 µM) | 2 µg/mL (≈ 5.71 µM) | 0.5 µg/mL (≈ 1.43 µM) | – | – | –
C[C@@H](O)[C@H]1C(=O)N2C(C(=O)O)=C(SCCNC=N)C[C@H]12 [IMIPENEM ANHYDROUS] | 16 µg/mL (≈ 53.4 µM) | 1 µg/mL (≈ 3.34 µM) | 4 µg/mL (≈ 13.4 µM) | 1 µg/mL (≈ 3.34 µM) | 1 µg/mL (≈ 3.34 µM) | 1 µg/mL (≈ 3.34 µM) | – | – | –
